Bioassay records from PubChem.
TRPML3 ag – agonists of human TRPML3 channel; Q8TDD5; AID 1448; 220,000 compounds, 0.29% hits; activation, % at 3 µM; HEK293 TRPML3-YFP, Fluo-8 calcium fluorescence; 100% = the carbachol control signal;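 active = activation above its plate's cutoff, the mean activation of the plate's test wells plus 3 SD, cut at about 12% in these data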
Target sequence (Q8TDD5 whole entry, looked up): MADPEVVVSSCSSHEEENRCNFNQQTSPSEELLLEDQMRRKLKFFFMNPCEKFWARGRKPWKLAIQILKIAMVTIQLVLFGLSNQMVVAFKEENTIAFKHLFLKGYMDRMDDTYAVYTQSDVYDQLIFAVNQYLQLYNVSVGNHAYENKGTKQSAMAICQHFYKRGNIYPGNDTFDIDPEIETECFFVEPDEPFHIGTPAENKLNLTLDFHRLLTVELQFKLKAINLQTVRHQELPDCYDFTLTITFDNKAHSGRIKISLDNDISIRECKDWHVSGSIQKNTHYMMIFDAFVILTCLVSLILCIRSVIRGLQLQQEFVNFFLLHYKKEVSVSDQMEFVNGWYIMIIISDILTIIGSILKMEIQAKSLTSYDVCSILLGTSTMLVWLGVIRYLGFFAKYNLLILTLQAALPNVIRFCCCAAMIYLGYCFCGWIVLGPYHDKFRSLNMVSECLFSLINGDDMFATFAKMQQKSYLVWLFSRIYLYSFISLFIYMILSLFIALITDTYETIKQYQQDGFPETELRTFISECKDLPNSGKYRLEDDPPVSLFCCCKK
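Test system: HEK293 cells stably carrying human TRPML3-YFP; Doses: single dose, 3 µM final nominal compound, 0.3% DMSO final; Schedule: dye loading 1 h 37 °C then 30 min ambient, 125 s read; Technique: Fluo-8 calcium fluorescence; Benchmarks: high control carbachol 87 µM, low control DMSO.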
TRPN1 ag – zebrafish TRPN1 (NompC) channel agonism; 220,000 compounds, 0.18% hits; HEK293 zebrafish TRPN1-YFP, Fluo-8 calcium fluorescence; 100% = response to 87 µM carbachol; activation, % at 3 µM;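 active = activation above its plate's cutoff, the mean activation of test wells on that plate plus 3 SD, cut at about 19% in these data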
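Control set: carbachol 87 µM as high control, DMSO as low control; system: HEK293 stable line with zebrafish TRPN1-YFP; read-out: % activation versus carbachol response; detection: intracellular calcium fluorescence with Fluo-8; doses: single test compound dose, 3 µM nominal, 0.3% DMSO; schedule: dye 1 h 37 °C plus 30 min RT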
CHO-K1 Ca antag – counter-screen for M1 antagonists: effect in parental CHO-K1 cells; 360,000 compounds, 0.6% hits; inhibition, % at 3 µM; ATP-induced calcium, Fluo-8 fluorescence;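 active = inhibition above a per-plate cutoff, the plate's mean sample inhibition plus 3 SD, cut at about 24% in these data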
CHO-K1 Ca ag – counter-screen for M1 agonists: effect in parental CHO-K1 cells; Fluo-8 calcium fluorescence; scaled to maximal ATP response, vehicle zero; 360,000 compounds, 0.48% hits; AID 602248; activation, % at 3 µM; in the data active = activation above about 15%;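 also: untransfected CHO-K1 host cells lacking M1 receptor as counterscreen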
M1 PAM parental – M1 PAM counterscreen hit in parental CHO-K1 cells | ATP EC20, Fluo-8 calcium fluorescence; 0% at ATP EC20, 100% at ATP max | activation, % at 3 µM | 360,000 compounds, 0.02% hits | AID 602247;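 active = activation above the run cutoff, the mean activation of all test compounds plus 3 SD, cut at about 40% in these data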;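 also: peak over basal fluorescence ratio in a 140 s read after ATP addition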
A number is an active result; n = inactive; x = not tested or not shown. Sampled rows, rich in hits. Any-hit rate of the full collection: about 1.2%.

SMILES	TRPML3 ag	TRPN1 ag	CHO-K1 Ca antag	CHO-K1 Ca ag	M1 PAM parental
N#C/C(=C\c1coc2ccccc2c1=O)C(N)=S	n	n	n	n	n
COc1cc(OC)c(C(=O)c2ccccc2[N+](=O)[O-])c(OC)c1	x	x	n	n	n
COc1c(Cl)cnn(-c2ccc(Cl)c(Cl)c2)c1=O	n	n	n	17	n
O=c1cc(-c2c(O)c3ccccc3n(Cc3ccccc3)c2=O)[nH][nH]1	n	n	n	17	n
Cc1sc2ncnc(NCC(O)c3ccccc3)c2c1C (centres undefined)	x	x	n	17	n
OC(c1cc(F)cc(Cl)c1)c1ncc(-c2ccccc2Cl)[nH]1 (centres undefined)	x	x	n	n	n
CCOC1=C2[C@@H](CN(S(=O)(=O)c3ccc(C)cc3)[C@H]2c2ccccc2Cl)[C@H]2C(=O)N(Cc3ccccc3)C(=O)[C@H]2C1	x	x	n	n	n
Cc1ccc(S(=O)(=O)CCN2C=CC(C(F)(F)F)=NCC2)cc1	n	n	n	17	n
CC(=O)OCC[N+](C)(C)C	99.8	75.2	x	x	x
O=C(NCC1CCN(Cc2ccccc2)CC1)[C@H]1O[C@@H](n2ccc(=O)[nH]c2=O)[C@H](O)[C@@H]1O	x	x	n	n	n
CC1(C(=O)Nc2cccc(C#N)c2)CCN1C(=O)Cc1ccc(-c2ccccc2)cc1 (centres undefined)	x	x	28	n	n
CN(C)C(CNC(=O)c1ccc(NS(=O)(=O)c2ccc(F)cc2)cc1)c1ccco1 (centres undefined)	x	x	n	n	n
Cc1nc(N2CCCCC2)[nH]c(=O)c1CN(C)N=O	x	x	n	n	n
CCCNC(=O)c1ccccc1C(=O)NCCC	n	n	n	n	n
OC(c1ccccc1)(c1ccccc1)C1CCN(CCCOc2ccc3c(c2)CCCC3)CC1	x	x	n	n	n
CCN1/C(=C/C=C/c2oc3ccc4ccccc4c3[n+]2CC)Oc2ccc3ccccc3c21	31.4	72.5	x	x	x
CC1(C(=O)NCc2ccc(Cl)cc2)CCN1C(=O)Cc1cccs1 (centres undefined)	x	x	n	n	n
CC(C)Oc1cc(F)ccc1-c1cc(C(=O)NCc2cccs2)[nH]n1	x	x	n	n	n
Cn1c(NCCc2ccccc2)cc(=O)n(C)c1=O	n	n	n	n	n
O=C(COC(=O)CNC(=O)c1ccco1)NCCN1C(=O)CSC1=O	n	n	31	n	n
CC1CCCC(C)N1C(=O)c1ccc(S(=O)(=O)NCc2ccco2)cc1 (centres undefined)	x	x	n	19	n
COc1ccccc1CNc1nc(NCc2ccc3occc3c2)c2sccc2n1	x	x	n	n	n
CCOC(=O)c1c(NC(=O)CN2C(=O)NC3(CCCCC3C)C2=O)sc(C)c1CC (centres undefined)	x	x	n	22.6	n
O=C1NC[C@H](Cc2ccc(O)cc2)N(CCc2cccc(F)c2)C1=O	x	x	n	n	n
CC(=O)c1ccc(NC(=O)Nc2cccc(Cl)c2)cc1	n	n	34.1	n	n
SMILES	TRPML3 ag	TRPN1 ag	CHO-K1 Ca antag	CHO-K1 Ca ag	M1 PAM parental
CCCN1C(=O)/C(=C/c2c(N3CCNC(=O)C3CC(=O)OCC)nc3c(C)cccn3c2=O)SC1=S (centres undefined)	12	28	n	n	n
COc1cccc(N2C(=O)CC(N3CCN(CCN=CC4=C(O)CC(C)(C)CC4=O)CC3)C2=O)c1 (centres undefined)	n	n	n	19	n
CCc1cccc(C)c1NC(=S)NCC(c1cccnc1)N(C)C (centres undefined)	n	n	n	17	n
COc1cc(SC)ccc1C(=O)Nc1ccc2c(c1)OCCO2	n	n	n	17	n
COc1ccc(OCC(=O)Nc2ccc(N3CCN(C(=O)c4ccccc4)CC3)c(Cl)c2)cc1	x	x	25	n	n
CCN(CC)S(=O)(=O)c1cc(NC(=O)c2ccc(Br)s2)ccc1C	n	n	36	n	n
Nc1ccc(-c2nc3ccc(C(=O)O)cc3s2)cc1	n	n	n	n	n
COc1ccc(C2C(C(=O)c3cccs3)=C(O)C(=O)N2c2nnc(C)s2)cc1OC (centres undefined)	n	n	n	n	n
COc1cccc(N=Nc2ccc(O)c3ncccc23)c1	x	x	35	41	n
CCN1CCc2c(sc(NC(=O)Nc3ccc(Cl)c(Cl)c3)c2C(N)=O)C1	84	195	59	95	n
CN1CCS/C1=C/C=C1/SC(=S)N(Cc2ccccc2)C1=O	n	n	n	n	n
